Published values from different studies.
Lines come from different studies, so protocols differ.
Target: Serine/threonine-protein kinase BRSK2 (BRSK2, Homo sapiens, UniProt Q8IWQ3)
One construct used (Q8IWQ3 1-736): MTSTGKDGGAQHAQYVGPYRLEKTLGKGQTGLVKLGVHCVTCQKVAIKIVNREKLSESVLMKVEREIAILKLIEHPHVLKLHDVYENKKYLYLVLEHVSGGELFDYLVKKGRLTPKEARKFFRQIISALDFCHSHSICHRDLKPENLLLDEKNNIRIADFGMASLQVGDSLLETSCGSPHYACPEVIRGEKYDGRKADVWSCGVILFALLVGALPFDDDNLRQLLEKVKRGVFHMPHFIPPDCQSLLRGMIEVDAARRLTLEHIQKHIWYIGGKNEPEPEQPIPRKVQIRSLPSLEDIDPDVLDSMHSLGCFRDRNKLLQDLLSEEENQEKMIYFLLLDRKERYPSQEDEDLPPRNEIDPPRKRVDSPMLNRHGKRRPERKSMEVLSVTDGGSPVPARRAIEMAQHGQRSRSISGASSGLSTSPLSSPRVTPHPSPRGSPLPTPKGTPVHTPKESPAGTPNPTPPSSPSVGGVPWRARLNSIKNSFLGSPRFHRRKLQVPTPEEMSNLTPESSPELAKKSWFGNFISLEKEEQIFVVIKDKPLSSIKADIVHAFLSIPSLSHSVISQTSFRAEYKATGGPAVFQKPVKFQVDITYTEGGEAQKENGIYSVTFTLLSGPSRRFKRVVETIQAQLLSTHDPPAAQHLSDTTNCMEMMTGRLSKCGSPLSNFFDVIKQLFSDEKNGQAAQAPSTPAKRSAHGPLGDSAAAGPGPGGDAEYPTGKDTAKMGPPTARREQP

| Structure (SMILES) | effect on | action | technique | tested at | measurement | value |
| --- | --- | --- | --- | --- | --- | --- |
| O=C(Nc1cnn(-c2csc(C(=O)NC3COC3)c2)c1)Nc1ccccc1Cl | enzyme activity | inhibitor | – | 5 µM | remaining activity | 102% |
| FC(F)(F)Oc1cccc(-c2cnc3ccc(-c4ccncc4)nn23)c1 | enzyme activity | inhibitor | radiometric | 1 µM | activity vs control | 81% |
| CC(C)(C)C(=O)c1sc(NC2CCCCC2)nc1N | enzyme activity | inhibitor | – | 10 µM | remaining activity | 95% |
| CN(C)S(=O)(=O)c1ccc2c(c1)/C(=C/c1cc3c([nH]1)CCCC3)C(=O)N2 | cell-free assay | – | – | 0.5 µM | remaining signal | 48.7% |
| CC(C)(C)c1nc(-c2cccc(NS(=O)(=O)c3c(F)cccc3F)c2F)c(-c2ccnc(N)n2)s1 | enzyme activity | inhibitor | radiometric | 1 µM | remaining activity | 50% |
| COc1ccc(COc2ccc(Cc3cnc(N)nc3N)cc2OC)cc1 | cell-free assay | – | – | 0.5 µM | remaining signal | 96.8% |
| Cc1ccc(Nc2nccc(N(C)c3ccc4c(C)n(C)nc4c3)n2)cc1S(N)(=O)=O | enzyme activity | inhibitor | – | 0.3 µM | inhibition | 1% |
| Cc1c(C(=O)O)cc(-c2ccc(C3CCNCC3)cc2)c2ccc(-c3ccc(C(F)(F)F)cc3)cc12 | binding | – | competition with immobilised ligand | 1 µM | remaining binding | 100% |
| Cc1ccc(C(=O)Nc2ccc(CN3CCN(C)CC3)c(C(F)(F)F)c2)cc1C#Cc1cnc2cccnn12 | enzyme activity | inhibitor | – | 23.5 nM | remaining activity | 92% |
| Oc1cccc(-c2nc(N3CCOCC3)c3oc4ncccc4c3n2)c1 | enzyme activity | inhibitor | – | 10 µM | remaining activity | 99% |
| Cc1cc(NC(=O)c2cccc3cc(-c4cccc5[nH]nc(N)c45)ccc23)ccc1F | enzyme activity | inhibitor | – | 0.1 µM | activity vs control | 100% |
| Nc1nc(NC2CCCCC2)sc1C(=O)c1ccccc1 | enzyme activity | inhibitor | – | 10 µM | remaining activity | 93% |
| CN(C)C(=O)Cn1cc(-c2nc([C@@](C)(c3ccc(-c4cnc(N)nc4)cc3)C3CC3)no2)cn1 | cell-free assay | – | competition with immobilised ligand | 1 µM | remaining binding | 100% |
| CCCS(=O)(=O)Nc1ccc(F)c(C(=O)c2c[nH]c3ncc(-c4ccc(Cl)cc4)cc23)c1F | enzyme activity | inhibitor | – | 1 µM | inhibition | < 10% |
| CNC(=O)c1cc(Oc2ccc(NC(=O)Nc3ccc(Cl)c(C(F)(F)F)c3)cc2)ccn1 | cell-free assay | – | – | 0.5 µM | remaining signal | 103% |
| CS(=O)(=O)N1CCCC(NC(=O)[C@H](CCC2CCCCC2)NC(=O)c2ccc(CNC(=O)c3cnc4ccccn34)cc2)C1 (stereo partly shown) | cell-free assay | – | competition with immobilised ligand | 0.1 µM | remaining binding | 100% |
| CC/C(=N\NC(=O)NCc1cccc(O)c1)c1ccc(O)c(C)c1O | enzyme activity | inhibitor | – | 0.1 µM | inhibition | 3.7% |
| N#CCCc1ccc2c(c1)-c1[nH]c3ccc([N+](=O)[O-])cc3c1CC(=O)N2 | cell-free assay | – | – | 0.5 µM | remaining signal | 42% |
| Cc1cc(-n2nc(Cc3cc(F)cc(C(F)(F)F)c3)nc2C)ccc1C(N)=O | cell-free assay | – | competition with immobilised ligand | 1 µM | remaining binding | 77% |
| CC(C)(O)[C@H]1CC[C@H](Nc2ccc3ncc(-c4cccc(C(F)(F)F)c4)n3n2)CC1 | enzyme activity | inhibitor | – | 1 µM | remaining activity | 94.4% |
| CSc1cccnc1N1CCN(Cc2nc3ccccc3[nH]2)CC1 | cell-free assay | – | competition with immobilised ligand | 1 µM | remaining binding | 100% |
| COc1cc(Nc2cnc(C#N)c(O[C@H](C)CN(C)C)n2)ncc1-c1cnn(C)c1 | enzyme activity | inhibitor | radiometric | 10 µM | remaining activity | 14% |
| CNCc1ccccc1-c1csc([C@@H](C)Nc2nc(C)nc3cc(OC)c(OC)cc23)c1 | cell-free assay | – | competition with immobilised ligand | 1 µM | remaining binding | 100% |
| COc1cc(Cl)c(C(=O)N[C@@H](CN[C@H]2CC[C@@H](N)CC2)Cc2ccc(C#N)cc2)cc1-c1ccc(CN[C@H](C)c2ccc(C)cc2)o1 | enzyme activity | inhibitor | – | 1 µM | remaining activity | 99% |
| FC(F)(F)c1ccc2c(c1)nc(-c1cccnc1)n2C1CC1 | cell-free assay | – | competition with immobilised ligand | 1 µM | remaining binding | 90% |
| O=C(Nc1cnn(-c2csc(C(=O)NC3COC3)c2)c1)Nc1c(F)cccc1Cl | enzyme activity | inhibitor | – | 5 µM | remaining activity | 100% |
| CN([C@@H]1CCc2c(CC(=O)O)c3ccccc3n2C1)S(=O)(=O)c1ccc(F)cc1 | cell-free assay | – | competition with immobilised ligand | 1 µM | remaining binding | 100% |
| CN1CC(Oc2cnc(C#N)cc2-c2ccn3nc(NC(=O)C4CC4)cc3c2)C1 | enzyme activity | inhibitor | – | 1 µM | inhibition | 16% |
